Results collected from several papers.
Compare with care: the assays were run in different laboratories. pIC50: −log10 of the molar value.
Cell line: SK-OV-3

Structure (SMILES) | observed | technique | tested at | time | endpoint | value
O=C(c1cc(Cc2n[nH]c(=O)c3ccccc23)ccc1F)N1CCN(C(=O)C2CC2)CC1 | colony formation | – | – | – | pIC50 | 5.58
COc1cc(Nc2nccc(-c3cnn4nc(OC)ccc34)n2)cc(C(F)(F)F)c1 | cell growth or viability | ATP luminescence | – | – | pIC50 | 6.80
COc1cc(CNC(=O)CCCC/C=C/C(C)C)ccc1OCc1cn(-c2ccc(C#N)cc2)nn1 | cell growth or viability | SRB | – | – | pIC50 | 4.49
COc1ccc(C(=O)/C=C/c2ccc(Cl)c(Cl)c2)cc1S(N)(=O)=O | cell growth or viability | SRB | 10 µM | – | inhibition | 48%
COc1ccc(-c2ccc(-c3ccc(C(=N)N)nc3)s2)cc1Cl | cell growth or viability | SRB | – | – | GI50 | 1.75 µM
Cc1cc(C)n(C(=S)[S][Au][PH](CCCCCC[PH]([Au][S]C(=S)n2nc(C)cc2C)(c2ccccc2)c2ccccc2)(c2ccccc2)c2ccccc2)n1 | cell growth or viability | – | – | – | GI50 | 0.852 µM
OCc1ccc2c(c1C#Cc1ccc(O)cc1)C(c1ccc(O)cc1)(c1ccc(O)cc1)c1cc(O)ccc1-2 | cell growth or viability | MTT | – | 48 h | pIC50 | < 4.30
COc1ccc(C(=O)/C=C/c2ccccc2Br)cc1S(N)(=O)=O | cell growth or viability | SRB | – | 48 h | GI50 | 12.9 µM
CC(=O)OC[C@H]1O[C@@H]([S-])[C@H](OC(C)=O)[C@@H](OC(C)=O)[C@@H]1OC(C)=O.CCP(CC)CC.[Au+] | cell growth or viability | resazurin | – | – | pIC50 | 5.57
COc1ccc(C(=O)/C=C/c2ccc3ccccc3c2)cc1S(N)(=O)=O | cell growth or viability | SRB | 10 µM | – | inhibition | 77%
C[C@]12CC[C@@H]3c4ccc(O)cc4CC[C@H]3[C@@H]1CC[C@@H]2O | cell growth or viability | ATP luminescence | – | 72 h | EC90 | 56.8 µM
O=c1[nH]cc(F)c(=O)[nH]1 | cell growth or viability | MTT | – | 48 h | pIC50 | 4.43
CC/C(=C(\c1ccccc1)c1ccc(OCCN(C)C)cc1)c1ccccc1 | cell growth or viability | ATP luminescence | – | 72 h | EC90 | 17.4 µM
COc1ccc(C(=O)/C=C/c2cccc(Br)c2)cc1S(N)(=O)=O | cell growth or viability | SRB | – | 48 h | GI50 | 4.1 µM
CCN1CCN(Cc2ccc(Nc3ncc(F)c(-c4cc(F)c5nc(C)n(C(C)C)c5c4)n3)nc2)CC1 | cell growth or viability | CCK-8 | – | – | pIC50 | 5.79
COc1ccc(C(=O)/C=C/c2c(F)cccc2Cl)cc1S(N)(=O)=O | cell growth or viability | SRB | 10 µM | – | inhibition | 73%
COc1cccc2c1C(=O)c1c(O)c3c(c(O)c1C2=O)C[C@@](O)(C(=O)CO)C[C@@H]3O[C@H]1C[C@H](N)[C@H](O)[C@H](C)O1 | cell growth or viability | SRB | – | – | pIC50 | 4.59
